ChEMBL document CHEMBL1629600, “Multiple-dose pharmacokinetic behavior of elvucitabine, a nucleoside reverse transcriptase inhibitor, administered over 21 days with lopinavir-ritonavir in human immunodeficiency virus type 1-infected subjects” (Antimicrob Agents Chemother, 2009)

Tests used:
[1] = AUC (0 to 24 hrs) in HIV1 infected human at 5 mg qd for 21 days in presence of 400 mg of Lopinavir and 100 mg of itonavir administered once every 12 hrs; assay type: ADME, organism-based; design: time < 24 hr, dose 5 mg; settings: plasma
Outline: (§1)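 HIV-infected adults (3.6–5.6 log10 RNA copies/ml) given enteric-coated tablets fasting; lopinavir-ritonavir given with food 2 h later. Plasma drawn on days 1 and 21 predose and at 0.5–24 h postdose. LC-MS/MS assay, range 0.500–100 ng/ml. Noncompartmental analysis gave Cmax, Tmax, C24 (24-h concentration) and linear-trapezoidal AUC0-24. Reported as arithmetic mean (%CV), median (range).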

[2] = test system: Homo sapiens; assay: Distributional clearance with respect to the bioavailability in HIV1 infected human at 20 mg administered once every 48 hrs for 21 days in presence of 400 mg of Lopinavir and 100 mg of itonavir administered once every 12 hrs; assay type: ADME, organism-based; settings: in vivo
Outline: (§2)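 Population compartmental fit to all plasma concentrations over 804 h. Two-compartment model with two first-order absorption rates, lag times per dose and first-order elimination. Relative bioavailability allowed to differ for day 1, the only dose given before lopinavir-ritonavir. Weighting 1/S², with S² = (a + b×Y)². Parameters expressed relative to F (CL/F, V/F).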

[3] = Cmax in HIV1 infected human at 10 mg after 24 hrs presence of 400 mg of Lopinavir and 100 mg of itonavir; assay type: ADME, organism-based; design: dose 10 mg; settings: in vivo; outline: as §1
[4] = Cmax in HIV1 infected human at 5 mg after 24 hrs presence of 400 mg of Lopinavir and 100 mg of itonavir; assay type: ADME, organism-based; design: dose 5 mg; settings: in vivo; outline: as §1
[5] = AUC (0 to 24 hrs) in HIV1 infected human at 20 mg after 24 hrs in presence of 400 mg of Lopinavir and 100 mg of itonavir administered once every 12 hrs; assay type: ADME, organism-based; design: time < 24 hr, dose 20 mg; settings: plasma; outline: as §1
[6] = AUC (0 to 24 hrs) in HIV1 infected human at 10 mg qd for 21 days in presence of 400 mg of Lopinavir and 100 mg of itonavir administered once every 12 hrs; assay type: ADME, organism-based; design: dose 10 mg, time < 24 hr; settings: plasma; outline: as §1
[7] = Drug level in HIV1 infected human plasma at 10 mg qd for 21 days in presence of 400 mg of Lopinavir and 100 mg of itonavir administered once every 12 hrs; assay type: ADME, organism-based; settings: read-out: Drug uptake; outline: as §1
[8] = Cmax in HIV1 infected human at 20 mg administered once every 48 hrs for 21 days in presence of 400 mg of Lopinavir and 100 mg of itonavir administered once every 12 hrs; assay type: ADME, organism-based; design: dose 20 mg; settings: in vivo; outline: as §1
[9] = Apparent oral clearance in HIV1 infected human at 20 mg administered once every 48 hrs for 21 days in presence of 400 mg of Lopinavir and 100 mg of itonavir administered once every 12 hrs; assay type: ADME, organism-based; settings: in vivo; outline: as §2
[10] = Half life in HIV1 infected human at 5 mg qd for 21 days in presence of 400 mg of Lopinavir and 100 mg of itonavir administered once every 12 hrs; assay type: ADME, organism-based; settings: in vivo
Outline: (§3)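 Elimination rate constant and t1/2 obtained by noncompartmental analysis after the day-21 dose, using 336 h of terminal-phase sampling. Plasma collected through day 35 (days 25, 28, 35 after stopping). Concentrations measured by LC-MS/MS, range 0.500–100 ng/ml. Eight subjects per cohort; reported as mean (%CV), median (range).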

[11] = Cmax in HIV1 infected human at 20 mg after 24 hrs in presence of 400 mg of Lopinavir and 100 mg of itonavir administered once every 12 hrs; assay type: ADME, organism-based; design: dose 20 mg; settings: in vivo; outline: as §1
[12] = Cmax in HIV1 infected human at 5 mg qd for 21 days in presence of 400 mg of Lopinavir and 100 mg of itonavir administered once every 12 hrs; assay type: ADME, organism-based; design: dose 5 mg; settings: in vivo; outline: as §1
[13] = test system: Homo sapiens; assay: Central volume of distribution with respect to the bioavailability in HIV1 infected human at 20 mg administered once every 48 hrs for 21 days in presence of 400 mg of Lopinavir and 100 mg of itonavir administered once every 12 hrs; assay type: ADME, organism-based; settings: in vivo; outline: as §2
[14] = Tmax in HIV1 infected human at 20 mg administered once every 48 hrs for 21 days in presence of 400 mg of Lopinavir and 100 mg of itonavir administered once every 12 hrs; assay type: ADME, organism-based; settings: in vivo; outline: as §1
[15] = Drug level in HIV1 infected human plasma at 20 mg after 24 hrs in presence of 400 mg of Lopinavir and 100 mg of itonavir administered once every 12 hrs; assay type: ADME; settings: read-out: Drug uptake; outline: as §1
[16] = Tmax in HIV1 infected human at 5 mg after 24 hrs presence of 400 mg of Lopinavir and 100 mg of itonavir; assay type: ADME, organism-based; settings: in vivo; outline: as §1
[17] = Tmax in HIV1 infected human at 20 mg after 24 hrs in presence of 400 mg of Lopinavir and 100 mg of itonavir administered once every 12 hrs; assay type: ADME, organism-based; settings: in vivo; outline: as §1
[18] = species: Homo sapiens; assay: Time prior to start absorption at second absorption site in HIV1 infected human at 20 mg after 24 hrs; assay type: ADME, organism-based; settings: in vivo; outline: as §2
[19] = test system: Homo sapiens; assay: Absorption rate constant at second absorption site in HIV1 infected human at 20 mg administered once every 48 hrs for 21 days in presence of 400 mg of Lopinavir and 100 mg of itonavir administered once every 12 hr; assay type: ADME, organism-based; settings: in vivo; outline: as §2
[20] = Volume of distribution at steady state with respect to the bioavailability in HIV1 infected human at 20 mg administered once every 48 hrs for 21 days in presence of 400 mg of Lopinavir and 100 mg of itonavir administered once every 12 hrs; assay type: ADME, organism-based; settings: in vivo, read-out: Vss/F; outline: as §2
[21] = Cmax in HIV1 infected human at 10 mg qd for 21 days in presence of 400 mg of Lopinavir and 100 mg of itonavir administered once every 12 hrs; assay type: ADME, organism-based; design: dose 10 mg; settings: in vivo; outline: as §1
[22] = Terminal half life in HIV1 infected human at 20 mg administered once every 48 hrs for 21 days in presence of 400 mg of Lopinavir and 100 mg of itonavir administered once every 12 hrs; assay type: ADME, organism-based; settings: in vivo, read-out: beta t1/2 (converted); outline: as §2
[23] = Drug level in HIV1 infected human plasma at 5 mg after 24 hrs presence of 400 mg of Lopinavir and 100 mg of itonavir; assay type: ADME; settings: read-out: Drug uptake; outline: as §1
[24] = AUC (0 to 24 hrs) in HIV1 infected human at 20 mg administered once every 48 hrs for 21 days in presence of 400 mg of Lopinavir and 100 mg of itonavir administered once every 12 hrs; assay type: ADME, organism-based; design: dose 20 mg, time < 24 hr; settings: plasma; outline: as §1
[25] = test system: Homo sapiens; assay: Time prior to start absorption at second absorption site in HIV1 infected human at 20 mg administered once every 48 hrs for 21 days in presence of 400 mg of Lopinavir and 100 mg of itonavir administered once every 12 hrs; assay type: ADME, organism-based; settings: in vivo; outline: as §2
[26] = AUC (0 to 24 hrs) in HIV1 infected human at 5 mg after 24 hrs presence of 400 mg of Lopinavir and 100 mg of itonavir; assay type: ADME, organism-based; design: time < 24 hr, dose 5 mg; settings: plasma; outline: as §1
[27] = test system: Homo sapiens; assay: Peripheral volume of distribution with respect to the bioavailability in HIV1 infected human at 20 mg administered once every 48 hrs for 21 days in presence of 400 mg of Lopinavir and 100 mg of itonavir administered once every 12 hrs; assay type: ADME, organism-based; settings: in vivo; outline: as §2
[28] = Oral bioavailability in HIV1 infected human at 20 mg after 24 hrs; assay type: ADME, organism-based; settings: in vivo; outline: as §2
[29] = AUC (0 to 24 hrs) in HIV1 infected human at 10 mg after 24 hrs presence of 400 mg of Lopinavir and 100 mg of itonavir; assay type: ADME, organism-based; design: time < 24 hr, dose 10 mg; settings: plasma; outline: as §1
[30] = Tmax in HIV1 infected human at 10 mg qd for 21 days in presence of 400 mg of Lopinavir and 100 mg of itonavir administered once every 12 hrs; assay type: ADME, organism-based; settings: in vivo; outline: as §1
[31] = Half life in HIV1 infected human at 20 mg administered once every 48 hrs for 21 days in presence of 400 mg of Lopinavir and 100 mg of itonavir administered once every 12 hrs; assay type: ADME, organism-based; settings: in vivo; outline: as §3
[32] = Tmax in HIV1 infected human at 10 mg after 24 hrs presence of 400 mg of Lopinavir and 100 mg of itonavir; assay type: ADME, organism-based; settings: in vivo; outline: as §1
[33] = Drug level in HIV1 infected human plasma at 10 mg after 24 hrs presence of 400 mg of Lopinavir and 100 mg of itonavir; assay type: ADME, organism-based; settings: read-out: Drug uptake; outline: as §1
[34] = test system: Homo sapiens; assay: Time prior to start absorption at first absorption site in HIV1 infected human at 20 mg administered once every 48 hrs for 21 days in presence of 400 mg of Lopinavir and 100 mg of itonavir administered once every 12 hrs; assay type: ADME, organism-based; settings: in vivo; outline: as §2
[35] = Drug level in HIV1 infected human plasma at 5 mg qd for 21 days in presence of 400 mg of Lopinavir and 100 mg of itonavir administered once every 12 hrs; assay type: ADME, organism-based; settings: read-out: Drug uptake; outline: as §1
[36] = Drug level in HIV1 infected human plasma at 20 mg administered once every 48 hrs for 21 days in presence of 400 mg of Lopinavir and 100 mg of itonavir administered once every 12 hrs; assay type: ADME, organism-based; settings: read-out: Drug uptake; outline: as §1
[37] = Half life in HIV1 infected human at 10 mg qd for 21 days in presence of 400 mg of Lopinavir and 100 mg of itonavir administered once every 12 hrs; assay type: ADME, organism-based; settings: in vivo; outline: as §3
[38] = species: Homo sapiens; assay: Time prior to start absorption at first absorption site in HIV1 infected human at 20 mg after 24 hrs; assay type: ADME, organism-based; settings: in vivo; outline: as §2
[39] = test system: Homo sapiens; assay: Absorption rate constant at first absorption site in HIV1 infected human at 20 mg administered once every 48 hrs for 21 days in presence of 400 mg of Lopinavir and 100 mg of itonavir administered once every 12 hrs; assay type: ADME, organism-based; settings: in vivo; outline: as §2
[40] = Tmax in HIV1 infected human at 5 mg qd for 21 days in presence of 400 mg of Lopinavir and 100 mg of itonavir administered once every 12 hrs; assay type: ADME, organism-based; settings: in vivo; outline: as §1

With `Nc1nc(=O)n([C@@H]2C=C[C@H](CO)O2)cc1F` [ELVUCITABINE] the AUC at 24 h [1] was 214 ng·h/mL, the CLd/F [2] was 15.4 L/h and the Cmax [3] was 25.3 ng/mL. For the same compound, the Cmax [4] was 7.25 ng/mL, the AUC at 24 h [5] was 262 ng·h/mL and the AUC at 24 h [6] was 435 ng·h/mL. It also gave a concentration at 21 days [7] of 9.7 ng/mL, a Cmax [8] of 108 ng/mL and a CL/F [9] of 423 mL/min. For the same compound, the half-life [10] was 92.5 h, the Cmax [11] was 39.1 ng/mL and the Cmax [12] was 23.1 ng/mL. It also gave a Vc/F [13] of 6.43 L, a Tmax [14] of 4 h and a concentration at 24 h [15] of 3.41 ng/mL. For the same compound, the Tmax [16] was 6.63 h, the Tmax [17] was 3.75 h and the Time [18] was 0.445 h. For the same compound, the ka [19] was 0.42 h⁻¹, the Vd/F [20] was 1620 L and the Cmax [21] was 49.9 ng/mL. It also gave a half-life [22] of 120 h, a concentration at 24 h [23] of 0.832 ng/mL and an AUC at 24 h [24] of 749 ng·h/mL. For the same compound, the Time [25] was 1.02 h, the AUC(0-t) at 24 h [26] was 59.9 ng·h/mL and the Vp/F [27] was 1618 L. It also gave a bioavailability [28] of 55.4%, an AUC(0-t) at 24 h [29] of 155 ng·h/mL and a Tmax [30] of 3.75 h. The half-life [31] was 105 h, the Tmax [32] was 3.31 h and the concentration at 24 h [33] was 1.87 ng/mL. For the same compound, the Time [34] was 0.341 h, the concentration at 21 days [35] was 4.38 ng/mL and the concentration at 21 days [36] was 12 ng/mL. The half-life [37] was 112 h, the Time [38] was 0.363 h and the ka [39] was 0.065 h⁻¹. It also gave a Tmax [40] of 7 h.
